Among the data in ChEMBL document CHEMBL1138318, “Synthesis and evaluation of the antiproliferative activities of derivatives of carboxyalkyl isoflavones linked to N-t-Boc-hexylenediamine” (J Med Chem, 2007) are Ratio values, retold here.

Each structure is given as a SMILES string.

Data set [1] concerns A2780. The data set is described as follows: Inhibition of DNA synthesis in human A2780 cells assessed as ratio of treated to untreated control at 3 uM after 48 hrs by [3H]thymidine incorporation assay. Type of data set: functional. The method, boiled down:
(§1)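 Single-concentration screen by [3H]-thymidine incorporation into DNA. Test compounds were used at 0.3 µM in C4–2B cells and at 3 µM in 320DM, MLS, A2780, H295R and VSMC cells. Estradiol 17β was used at 30 nM throughout. Values are experimental/control DNA-synthesis ratios, given as means ± SD of 8–16 incubates from 2–4 experiments.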

The nature of data set [2]: Inhibition of DNA synthesis in human 320DM cells assessed as ratio of treated to untreated control at 3 uM after 48 hrs by [3H]thymidine incorporation assay. It is filed as functional. The gist of the method: as §1
(In general: Dividing cells build labelled thymidine or BrdU into new DNA.)

Data set [3] is described as follows: Inhibition of DNA synthesis in human H295R cells assessed as ratio of treated to untreated control at 3 uM after 48 hrs by [3H]thymidine incorporation assay. Type of data set: functional. The gist of the method:
as §1

Data set [4] has as its system LNCaP C4-2B. The data set is described as follows: Inhibition of DNA synthesis in human C4-2B cells assessed as ratio of treated to untreated control at 0.3 uM after 48 hrs by [3H]thymidine incorporation assay. Type of data set: functional. The method, boiled down:
as §1

Data set [5] can be described thus: Inhibition of DNA synthesis in human VSMC cells assessed as ratio of treated to untreated control at 3 uM after 48 hrs by [3H]thymidine incorporation assay.
A short description of data set [6]: Inhibition of DNA synthesis in human MLS cells assessed as ratio of treated to untreated control at 3 uM after 48 hrs by [3H]thymidine incorporation assay. It is filed as functional. The method, boiled down: as §1
A short description of data set [7]: Inhibition of DNA synthesis in human H295R cells assessed as ratio of treated to untreated control at 30 nM after 48 hrs by [3H]thymidine incorporation assay. It is filed as functional. The gist of the method: as §1
Data set [8] has as its system LNCaP C4-2B. Briefly: Inhibition of DNA synthesis in human C4-2B cells assessed as ratio of treated to untreated control at 30 nM after 48 hrs by [3H]thymidine incorporation assay. Type of data set: functional. The method, boiled down: as §1
The nature of data set [9]: Inhibition of DNA synthesis in human VSMC cells assessed as ratio of treated to untreated control at 30 nM after 48 hrs by [3H]thymidine incorporation assay. It is filed as cell-based. The conditions noted are these: 0.03 µM. The method, boiled down:
as §1

Data set [10] can be described thus: Stimulation of DNA synthesis in human MLS cells assessed as ratio of treated to untreated control at 300 nM after 48 hrs by [3H]thymidine incorporation assay. Type of data set: functional. The gist of the method:
(§2)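 Estradiol-driven proliferation in MLS and 320DM cells, measured by [3H]-thymidine incorporation. Cells were exposed to estradiol at 30 or 300 nM, alone or with compound (0.3 µM) or ICI 182780 (1.1 µM). Values are E/C ratios versus untreated control, given as means ± SD of 8–16 incubates from 2–4 experiments.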

Data set [11] can be described thus: Inhibition of DNA synthesis in human 320DM cells assessed as ratio of treated to untreated control at 30 nM after 48 hrs by [3H]thymidine incorporation assay. Type of data set: functional. The method, boiled down:
as §1

Data set [12] can be described thus: Inhibition of DNA synthesis in human MLS cells assessed as ratio of treated to untreated control at 30 nM after 48 hrs by [3H]thymidine incorporation assay. It is filed as functional. The gist of the method:
as §1

In data set [13] the test system is A2780. The data set is described as follows: Inhibition of DNA synthesis in human A2780 cells assessed as ratio of treated to untreated control at 30 nM after 48 hrs by [3H]thymidine incorporation assay. It is filed as functional. The method, boiled down: as §1
The nature of data set [14]: Stimulation of DNA synthesis in human 320DM cells assessed as ratio of treated to untreated control at 300 nM after 48 hrs by [3H]thymidine incorporation assay. Type of data set: functional. The method, boiled down:
as §2

A short description of data set [15]: Inhibition of DNA synthesis in human MLS cells assessed as ratio of treated to untreated control at 1.1 uM after 48 hrs by [3H]thymidine incorporation assay. Type of data set: functional. The method, boiled down:
(§3)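 [3H]-thymidine incorporation into DNA in human MLS ovarian or 320DM colon cancer cells; antagonist tested at 1.1 µM alone or with estradiol at 30 nM or 300 nM. Reported as ratio of experimental to control (E/C) DNA synthesis, means ± SD of 8–16 incubates from 2–4 experiments; significance flagged at p < 0.05 and p < 0.01.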

Data set [16] in a line: Inhibition of DNA synthesis in human 320DM cells assessed as ratio of treated to untreated control at 1.1 uM after 48 hrs by [3H]thymidine incorporation assay. Type of data set: functional. The gist of the method: as §3
Data set [17] is described as follows: Inhibition of 30 nM estradiol induced stimulation of DNA synthesis in human MLS cells assessed as ratio of treated to untreated control at 1.1 uM after 48 hrs by [3H]thymidine incorporation assay. It is filed as functional. The method, boiled down: as §3
The nature of data set [18]: Inhibition of 30 nM estradiol induced stimulation of DNA synthesis in human 320DM cells assessed as ratio of treated to untreated control at 1.1 uM after 48 hrs by [3H]thymidine incorporation assay. It is filed as functional. The method, boiled down:
as §3

The nature of data set [19]: Inhibition of 300 nM estradiol induced stimulation of DNA synthesis in human MLS cells assessed as ratio of treated to untreated control at 1.1 uM after 48 hrs by [3H]thymidine incorporation assay. Type of data set: functional. The method, boiled down: as §3
A short description of data set [20]: Inhibition of 300 nM estradiol induced stimulation of DNA synthesis in human 320DM cells assessed as ratio of treated to untreated control at 1.1 uM after 48 hrs by [3H]thymidine incorporation assay. It is filed as functional. The method, boiled down: as §3

As for `CC(C)(C)OC(=O)NCCCCCCNC(=O)CCCc1oc2cc(O)cc(O)c2c(=O)c1-c1ccc(O)cc1`, the Ratio in data set [1] is 1.12; in data set [2], 0.2; in data set [3], 0.6; in [4], 0.75; in data set [5], 0.78.

Consider `COc1ccc(-c2c(CCCC(=O)NCCCCCCNC(=O)OC(C)(C)C)oc3cc(O)cc(O)c3c2=O)cc1`, for which the Ratio in [1] is given as 0.64; in data set [2] it was 0.22; in [6] it was 0.05; in data set [3] it was 0.55; in data set [4] it was 0.41; in data set [5], 0.74.

Turning to `C[C@]12CC[C@@H]3c4ccc(O)cc4CC[C@H]3[C@@H]1CC[C@@H]2O` [ESTRADIOL], the Ratio is recorded as 2.1 in data set [7]; 2.1 in data set [8]; 0.55 in [9]; 1.7 in data set [10]; 2.06 in data set [11]; 2.35 in data set [12]. In addition, the values for the Ratio in data set [13] and in [14] were 1.42 and 1.87, respectively.

Consider `C[C@]12CC[C@@H]3c4ccc(O)cc4C[C@@H](CCCCCCCCC[S+]([O-])CCCC(F)(F)C(F)(F)F)[C@H]3[C@@H]1CC[C@@H]2O` (stereo not given in full) [FULVESTRANT], for which the Ratio in data set [15] stood at 0.52; in data set [16] it was 0.63; in data set [17] it was 0.53; in [18], 0.63; in data set [19] it was 0.95; in [20] it was 0.92.
